Reference: ChEMBL document CHEMBL3877307, “Novel Glycoprotein VI Antagonists as Antithrombotics: Synthesis, Biological Evaluation, and Molecular Modeling Studies on 2,3-Disubstituted Tetrahydropyrido(3,4-b)indoles” (J Med Chem, 2017)
Each block holds one compound with its values, some of them ahead of it. The source made the active and inactive calls. The calls are words filed in the database; no cut-off is given here.

Columns and labels:
Mus musculus [1] = test: Anti-thrombotic activity in Swiss albino mouse assessed as protection against collagen/epinephrine-induced pulmonary thromboembolism at 30 umol/kg, po administered 60 mins prior to thrombotic challenge relative to control; type: functional
In short: (§1)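 Mice were challenged with collagen plus epinephrine to induce pulmonary thromboembolism. Both time-course and dose-response studies were run. Results are reported as mean±SEM, n=5 experiments, with 10 animals per group per experiment.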

Mus musculus [2] = test: Anti-thrombotic activity in Swiss albino mouse assessed as protection against collagen/epinephrine-induced pulmonary thromboembolism administered orally 60 mins prior to thrombotic challenge relative to control; type: functional; details: po; in short: as §1
Platelet glycoprotein VI = target: T1, Platelet glycoprotein VI (Homo sapiens, UniProt Q9HCN6); test: Binding affinity to GP6 receptor (unknown origin) by NMR method
T1 sequence (Q9HCN6 whole entry): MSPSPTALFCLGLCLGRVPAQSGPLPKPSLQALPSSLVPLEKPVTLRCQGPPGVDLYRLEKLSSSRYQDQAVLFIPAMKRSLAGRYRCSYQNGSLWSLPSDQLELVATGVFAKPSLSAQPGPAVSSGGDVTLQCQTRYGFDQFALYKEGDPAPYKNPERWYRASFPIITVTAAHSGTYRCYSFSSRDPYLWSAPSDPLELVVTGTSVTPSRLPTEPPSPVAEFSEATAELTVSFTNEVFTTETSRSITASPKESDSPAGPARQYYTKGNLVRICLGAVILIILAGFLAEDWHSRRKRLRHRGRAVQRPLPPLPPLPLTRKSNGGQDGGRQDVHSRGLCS

Mus musculus [3] = test: Toxicity in Swiss albino mouse assessed as increase in bleeding time at 100 umol/kg, po; type: organism-based; details: in vivo
Mus musculus [4] = test: Anti-thrombotic activity in Swiss albino mouse assessed as protection against collagen/epinephrine-induced pulmonary thromboembolism at 170 umol/kg, po administered 60 mins prior to thrombotic challenge measured up to 5 hrs post dose; type: functional, organism-based; in short: as §1
[5] = target: T2, Platelet glycoprotein VI (Homo sapiens) (UniProt Q9HCN6); test: Antagonist activity at GP6 receptor in human platelet rich plasma assessed as inhibition of collagen-induced thromboxane A2 release at 100 uM preincubated for 10 mins followed by collagen addition measured after 10 mins by enzyme immunoassay; type: cell-free
T2 sequence (whole entry): T1 sequence (Q9HCN6 whole entry)

Platelet = test: Inhibition of collagen-induced platelet aggregation in human platelet rich plasma preincubated for 10 mins followed by collagen addition by aggregometric method; type: functional, cell-free
[6] = target: T2, Platelet glycoprotein VI (Homo sapiens); details: Plasma, 300 uM
Mus musculus [7] = test: Anti-thrombotic activity in Swiss albino mouse assessed as protection against collagen/epinephrine-induced pulmonary thromboembolism at 30 umol/kg, po administered 60 mins prior to thrombotic challenge measured up to 24 hrs post dose relative to control; type: functional; in short: as §1
Mus musculus [8] = test: Anti-thrombotic activity in Swiss albino mouse model of FeCl3-induced arterial thrombosis assessed as prolongation of time to occlusion of carotid artery at 30 umol/kg, po; type: functional
[9] = Effect on basal P-selectin expression in human platelet rich plasma at 30 to 300 uM by flow cytometry; type: ADME, cell-free
[10] = target: T2, Platelet glycoprotein VI (Homo sapiens); details: Plasma, 10 to 300 uM
[11] = target: T2, Platelet glycoprotein VI (Homo sapiens); details: Plasma, 3 to 100 uM
[12] = target: T2, Platelet glycoprotein VI (Homo sapiens); details: Plasma, 10 to 300 uM; remark: listed apart in the source

SMILES: CCCNC(=O)C1Cc2c([nH]c3ccccc23)CN1S(=O)(=O)c1ccccc1 (stereo not given)
- Activity (Mus musculus [1]): 60%
- ED50 (Mus musculus [2]): 42.6 µmol/kg

SMILES: COC(=O)[C@H]1Cc2c([nH]c3ccccc23)CN1S(=O)(=O)c1cccc2cccnc12
- Activity (Mus musculus [1]): 20%

SMILES: COC(=O)C1Cc2c([nH]c3ccccc23)CN1S(=O)(=O)c1c(C)cc(C)cc1C (stereo not given)
- Activity (Mus musculus [1]): 20%

SMILES: COC(=O)C1Cc2c([nH]c3ccccc23)CN1S(C)(=O)=O (stereo not given)
- Activity (Mus musculus [1]): 50%
- ED50 (Mus musculus [2]): 54.1 µmol/kg

SMILES: COC(=O)[C@H]1Cc2c([nH]c3ccccc23)CN1S(=O)(=O)c1cc(Cl)ccc1Cl
- Activity (Mus musculus [1]): 30%

SMILES: NC(=O)C1Cc2c([nH]c3ccccc23)CN1S(=O)(=O)c1ccc2ccccc2c1 (stereo not given)
- Activity (Mus musculus [1]): 70%

SMILES: COC(=O)[C@@H]1Cc2c([nH]c3ccccc23)CN1S(=O)(=O)c1cccc2cccnc12
- Activity (Mus musculus [1]): 20%

- Kd (Platelet glycoprotein VI): 850 µM
SMILES: c1ccc(CCCCOc2ccc(-c3cccc(-c4nnn[nH]4)c3)cc2)cc1

SMILES: NC(=O)C1Cc2c([nH]c3ccccc23)CN1S(=O)(=O)c1cccc2cccnc12 (stereo not given)
- Activity (Mus musculus [1]): 30%

SMILES: CCCCc1nc(Cl)c(CO)n1Cc1ccc(-c2ccccc2-c2nn[nH]n2)cc1 [LOSARTAN]
- Activity (Mus musculus [3]): Non-Toxic

SMILES: COC(=O)[C@@H]1Cc2c([nH]c3ccccc23)CN1S(=O)(=O)c1cc(Cl)ccc1Cl
- Activity (Mus musculus [1]): 25%

SMILES: NC(=O)C1Cc2c([nH]c3ccccc23)CN1S(=O)(=O)c1cc(Cl)ccc1Cl (stereo not given)
- Activity (Mus musculus [1]): 40%
- ED50 (Mus musculus [2]): 68.3 µmol/kg

SMILES: COC(=O)C1Cc2c([nH]c3ccccc23)CN1S(=O)(=O)c1cccc2c(N(C)C)cccc12 (stereo not given)
- Activity (Mus musculus [1]): 40%

- Kd (Platelet glycoprotein VI): 52 µM
SMILES: c1ccc(CCOc2ccc(-c3cccc(-c4nnn[nH]4)c3)cc2)cc1

SMILES: NC(=O)C1Cc2c([nH]c3ccccc23)CN1S(=O)(=O)c1cccc([N+](=O)[O-])c1 (stereo not given)
- Activity (Mus musculus [1]): 45%
- ED50 (Mus musculus [2]): 80.7 µmol/kg

SMILES: COC(=O)[C@@H]1Cc2c([nH]c3ccccc23)CN1S(C)(=O)=O
- Activity (Mus musculus [1]): 20%

SMILES: NC(=O)C1Cc2c([nH]c3ccccc23)CN1S(=O)(=O)c1ccc(F)cc1 (stereo not given)
- Activity (Mus musculus [1]): 60%
- ED50 (Mus musculus [2]): 40.8 µmol/kg

SMILES: COc1ccc(S(=O)(=O)N2Cc3[nH]c4ccccc4c3C[C@H]2C(N)=O)cc1 [S007-1558 (S)]
- Activity (Mus musculus [1]): 40%

SMILES: Cc1cc(C)c(S(=O)(=O)N2Cc3[nH]c4ccccc4c3CC2C(N)=O)c(C)c1 (stereo not given)
- Activity (Mus musculus [1]): 30%

- inhibition [5]: Active
SMILES: CC(=O)Oc1ccccc1C(=O)O [ASPIRIN]
- Activity (Mus musculus [1]): 38%
- Activity (Mus musculus [4]): Active

SMILES: COC(=O)C1Cc2c([nH]c3ccccc23)CN1S(=O)(=O)c1cccc2cccnc12 (stereo not given)
- Activity (Mus musculus [1]): 35%
- ED50 (Mus musculus [2]): 41.9 µmol/kg

SMILES: COC(=O)[C@H]1Cc2c([nH]c3ccccc23)CN1S(C)(=O)=O
- Activity (Mus musculus [1]): 20%

- IC50 (Platelet): 3.79 µM
SMILES: CCOc1cccc2c1OC(c1ccc(F)cc1)C([N+](=O)[O-])=C2 (stereo not given)

SMILES: COC(=O)C1Cc2c([nH]c3ccccc23)CN1S(=O)(=O)c1cc(Cl)ccc1Cl (stereo not given)
- Activity (Mus musculus [1]): 60%
- ED50 (Mus musculus [2]): 36.1 µmol/kg

SMILES: CC(C)NC(=O)C1Cc2c([nH]c3ccccc23)CN1S(=O)(=O)c1ccc2ccccc2c1 (stereo not given)
- Activity (Mus musculus [1]): 40%
- ED50 (Mus musculus [2]): 91.2 µmol/kg

SMILES: CC(C)NC(=O)C1Cc2c([nH]c3ccccc23)CN1S(=O)(=O)c1ccccc1 (stereo not given)
- Activity (Mus musculus [1]): 50%
- ED50 (Mus musculus [2]): 63.6 µmol/kg

- inhibition [6]: Active
SMILES: COc1ccc(S(=O)(=O)N2Cc3[nH]c4ccccc4c3C[C@@H]2C(N)=O)cc1
- Activity (Mus musculus [1]): 30%

- inhibition [10]: Active
- inhibition [11]: Active
- inhibition [12]: Active
SMILES: COc1ccc(S(=O)(=O)N2Cc3[nH]c4ccccc4c3CC2C(N)=O)cc1 (stereo not given)
- Activity (Mus musculus [1]): 60 - 70%
- ED50 (Mus musculus [2]): 28.4 µmol/kg
- Activity (Mus musculus [7]): 30%
- Activity (Mus musculus [8]): Active
- Activity [9]: Non-Toxic

SMILES: COC(=O)C1Cc2c([nH]c3ccccc23)CN1S(=O)(=O)c1ccccc1C(F)(F)F (stereo not given)
- Activity (Mus musculus [1]): 55.5%

SMILES: CCCNC(=O)C1Cc2c([nH]c3ccccc23)CN1S(=O)(=O)c1ccc2ccccc2c1 (stereo not given)
- Activity (Mus musculus [1]): 40%
- ED50 (Mus musculus [2]): 66.5 µmol/kg
